pIC50: −log10 of the molar value. ≈ marks a conversion by molar mass, not a printed value. Each block holds one compound with its values, some of them ahead of it. Calls of active or inactive are those of the source. No cut-off for these calls is given here.
Legend:
[1] = Half life in mouse liver microsomes at 4.6 uM in presence of NADPH by LC/MS-MS analysis; format: ADME, Microsome
Outline: (§1)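 Kinetic aqueous solubility was measured in PBS, pH 7.4. Metabolic stability was measured as t1/2 in mouse plasma and mouse liver microsomes, with microsomal data also given as % compound remaining at 1 h. Values are means of at least two independent experiments, each in two technical replicates.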

Acid ceramidase [2] = biological target: T1, Acid ceramidase (Homo sapiens, UniProt Q13510); assay: Inhibition of human acid ceramidase using Rbm14-12 fluorogenic substrate incubated for 1 hr by fluorescence assay; conditions: for pIC50: read-out: IC50
T1 sequence (Q13510 whole entry): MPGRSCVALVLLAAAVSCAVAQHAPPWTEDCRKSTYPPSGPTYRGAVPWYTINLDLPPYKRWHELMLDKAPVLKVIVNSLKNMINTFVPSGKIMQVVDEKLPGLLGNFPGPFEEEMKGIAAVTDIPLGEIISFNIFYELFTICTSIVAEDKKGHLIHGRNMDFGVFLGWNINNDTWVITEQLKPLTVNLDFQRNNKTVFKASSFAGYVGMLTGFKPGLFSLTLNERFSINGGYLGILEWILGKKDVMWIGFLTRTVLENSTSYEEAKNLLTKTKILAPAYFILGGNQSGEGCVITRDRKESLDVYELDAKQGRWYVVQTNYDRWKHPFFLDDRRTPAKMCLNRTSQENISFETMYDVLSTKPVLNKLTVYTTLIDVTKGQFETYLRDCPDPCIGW

[3] = Half life in mouse plasma at 2 uM by LC/MS-MS analysis; format: ADME, cell-free; outline: as §1
[4] = Kinetic solubility in pH 7.4 PBS buffer at 250 uM incubated for 1 hr by UPLC/MS analysis; format: physicochemical; conditions: read-out: Kinetic_solubility; outline: as §1
Acid ceramidase [5] = biological target: T1, Acid ceramidase; assay: Inhibition of human acid ceramidase
[6] = biological target: T2, Acid ceramidase (Homo sapiens) (UniProt Q13510); assay: Inhibition of human acid ceramidase at 1 to 10 uM using N-lauroyl ceramide incubated for 1 hr by LC/MS analysis; conditions: dose 1-10 µM
T2 sequence (whole entry): T1 sequence (Q13510 whole entry)

[7] = Half life in mouse plasma; format: ADME, cell-free; outline: as §1
[8] = Stability in mouse plasma at 2 uM after 120 mins by LC/MS-MS analysis; format: ADME, cell-free; conditions: read-out: Stabilty
[9] = biological target: T2, Acid ceramidase (Homo sapiens); assay: Inhibition of human acid ceramidase at 10 uM using N-lauroyl ceramide incubated for 1 hr by LC/MS analysis relative to control
[10] = biological target: T2, Acid ceramidase (Homo sapiens); assay: Inhibition of acid ceramidase in human NCI-H460 cells at 25 uM relative to control; format: cell-based
Acid ceramidase [11] = biological target: T1, Acid ceramidase; assay: Inhibition of acid ceramidase in human SK-OV-3 cell lysates; format: subcellular
[12] = Stability in mouse liver microsomes at 4.6 uM in presence of NADPH after 60 mins by LC/MS-MS analysis; format: ADME, Microsome; conditions: read-out: Stabilty; outline: as §1
[13] = Half life in pH 7 0.01M PBS buffer at 2 uM by LC/MS-MS analysis; format: physicochemical
[14] = biological target: T2, Acid ceramidase (Homo sapiens); assay: Irreversible covalent inhibition of human acid ceramidase using N-lauroyl ceramide incubated for 1 hr by LC/MS analysis
[15] = biological target: T2, Acid ceramidase (Homo sapiens); assay: Inhibition of human acid ceramidase at 5 uM using N-lauroyl ceramide incubated for 1 hr by LC/MS analysis relative to control
[16] = biological target: T2, Acid ceramidase (Homo sapiens); assay: Inhibition of human acid ceramidase using Rbm14-12 fluorogenic substrate incubated for 1 hr by fluorescence assay
Acid ceramidase [17] = biological target: T1, Acid ceramidase; assay: Inhibition of acid ceramidase in human HaCaT cell lysates; format: subcellular
Acid ceramidase [18] = biological target: T1, Acid ceramidase; assay: Inhibition of acid ceramidase in human HL-60 cell lysates; format: subcellular

t1/2 [1]: < 0.083 h
pIC50 (Acid ceramidase [2]): 5.69
t1/2 [3]: 1.33 h
solubility kinetic at 1 h, 250 µM [4]: 20 µM (≈ 5.53 µg/mL)
Compound: CCOCCNC(=O)n1cc(-c2ccccc2)oc1=O

pIC50 (Acid ceramidase [5]): 7.85
half-life [7]: 9 min
Compound: CCCCCCNC(=O)n1nc(C)cc1C(F)(F)F

t1/2 [1]: < 0.083 h
pIC50 (Acid ceramidase [2]): 7.41
remaining at 2 h, 2 µM [8]: 60%
t1/2 [3]: > 2 h
solubility kinetic at 1 h, 250 µM [4]: < 1 µM
Compound: CCCCCNC(=O)n1cc(-c2ccccc2)oc1=O

pIC50 (Acid ceramidase [2]): 7.04
Compound: Cn1nc(-c2cn(C(=O)NCCCCc3ccccc3)c(=O)o2)c2ccccc21

pIC50 (Acid ceramidase [2]): 5.72
Compound: CCCCCNC(=O)n1cc(-c2ccc(F)c(C3CCN(C)CC3)c2)oc1=O

pIC50 (Acid ceramidase [2]): 7.23
Compound: O=C(NCCCCc1ccccc1)n1cc(-c2nccs2)oc1=O

pIC50 (Acid ceramidase [2]): 7.16
Compound: Cc1c(-c2ccccc2)oc(=O)n1C(=O)NCCCCc1ccccc1

pIC50 (Acid ceramidase [2]): 7.36
Compound: O=C(NCCCCc1ccccc1)n1cc(-c2cscn2)oc1=O

inhibition [15]: 20%
Compound: O=C(Nc1ccccc1)n1cc(-c2ccccc2)oc1=O

inhibition [6]: inactive
Compound: O=C(NCCCCc1ccccc1)N1C[C@H](c2ccccc2)OC1=O

pIC50 (Acid ceramidase [2]): 7.43
Compound: O=C(NCCCCc1ccccc1)n1cc(-c2cnc3ccccc3n2)oc1=O

inhibition [6]: inactive
Compound: O=C(NCCCCc1ccccc1)N1C[C@@H](c2ccccc2)OC1=O

half-life at 2 µM [13]: 0.167 h
Compound: O=C(NCCCCc1ccccc1)n1c(-c2ccccc2)coc1=O

pIC50 (Acid ceramidase [5]): 7.28
Compound: CCCCCCCCCCCCCCC[C@@H](O)[C@H](CO)NC(=O)CBr

t1/2 [1]: 0.5 h
pIC50 (Acid ceramidase [2]): 6.47
remaining at 2 h, 2 µM [8]: 64%
t1/2 [3]: > 2 h
solubility kinetic at 1 h, 250 µM [4]: < 1 µM
Compound: COc1cccc(-c2cn(C(=O)NCCCCc3ccccc3)c(=O)o2)c1

t1/2 [1]: 0.833 h
pIC50 (Acid ceramidase [2]): 5.77
remaining at 2 h, 2 µM [8]: 70%
t1/2 [3]: > 2 h
solubility kinetic at 1 h, 250 µM [4]: < 1 µM
Compound: CC(C)CNC(=O)n1cc(-c2ccccc2)oc1=O

inhibition [6]: inactive
Compound: O=C(CCCCCc1ccccc1)n1cc(-c2ccccc2)oc1=O

t1/2 [1]: > 1 h
pIC50 (Acid ceramidase [2]): 7.74
t1/2 [3]: 0.5 h
solubility kinetic at 1 h, 250 µM [4]: < 1 µM
remaining at 1 h, 4.6 µM [12]: 75%
Compound: O=C(NCCCCc1ccccc1)n1cc(-c2ccncc2)oc1=O

inhibition [9]: 53%
Compound: COCCCNC(=O)n1cc(-c2ccccc2)oc1=O

t1/2 [1]: 1 h
pIC50 (Acid ceramidase [2]): 6.73
t1/2 [3]: 1.5 h
solubility kinetic at 1 h, 250 µM [4]: < 1 µM
Compound: O=C(NCCCCc1ccccc1)n1cc(-c2ccc(F)cc2)oc1=O

t1/2 [1]: 0.167 h
pIC50 (Acid ceramidase [2]): 7.60
t1/2 [3]: 0.667 h
solubility kinetic at 1 h, 250 µM [4]: < 1 µM
Compound: O=C(NCCCCc1ccccc1)n1cc(-c2ccccn2)oc1=O

pIC50 (Acid ceramidase [17]): 3.30
pIC50 (Acid ceramidase [18]): < 3.30
Compound: CCCCCCCCCCCCCC(=O)N[C@H](C)[C@@H](O)c1ccccc1

pIC50 (Acid ceramidase [5]): 3.30
Compound: CCCCCCCC/C=C\CCCCCCCC(=O)NCCO [OLEOYLETHANOLAMIDE]

Continued, compound first:

Compound: CCCCCCCCCCCCCC(=O)NCC(O)c1ccccc1 (centres undefined)
pIC50 (Acid ceramidase [5]): 5.89

Compound: CN(CCCCc1ccccc1)C(=O)n1cc(-c2ccccc2)oc1=O
inhibition [6]: inactive

Compound: O=C(NCCCCc1ccccc1)n1cc(-c2ccc(Cl)cc2)oc1=O
pIC50 (Acid ceramidase [2]): 7.08

Compound: CCCCCCNC(=O)n1cc(F)c(=O)n(C(=O)OCC(C)C)c1=O
pIC50 (Acid ceramidase [5]): 8.11

Compound: CC(C)CNC(=O)n1cc(-c2ccc(F)cc2C2CCN(C)CC2)oc1=O
inhibition [9]: 38%

Compound: COc1ccc(-c2cn(C(=O)NCCCCc3ccccc3)c(=O)o2)cc1
pIC50 (Acid ceramidase [2]): 6.40

Compound: COc1ccc(/C=C/C(=O)c2c(-c3ccccc3)c3ccccc3[nH]c2=O)cc1
inhibition [10]: 44%
pIC50 (Acid ceramidase [5]): 4.55
pIC50 (Acid ceramidase [11]): 4.55

Compound: O=C(NCCCCc1ccccc1)n1cc(-c2cccnc2)oc1=O
t1/2 [1]: > 1 h
pIC50 (Acid ceramidase [2]): 7.15
t1/2 [3]: 1 h
solubility kinetic at 1 h, 250 µM [4]: < 1 µM
remaining at 1 h, 4.6 µM [12]: 55%

Compound: O=C(NCCCCc1ccccc1)n1c(-c2ccc(Cl)cc2)coc1=O
pIC50 (Acid ceramidase [2]): 8.30

Compound: O=c1[nH]cc(-c2ccccc2)o1
IC50 (Acid ceramidase [2]): Not Active

Compound: CCC(C)NC(=O)n1cc(-c2ccccc2)oc1=O (racemic)
inhibition [9]: 21%

Compound: CC(C)CNC(=O)n1cc(-c2ccc(F)c(C3CCN(C)CC3)c2)oc1=O
inhibition [9]: 26%

Compound: O=C(NCCCCc1ccccc1)n1cc(-c2cnccn2)oc1=O
t1/2 [1]: 1 h
pIC50 (Acid ceramidase [2]): 7.49
t1/2 [3]: 0.667 h
solubility kinetic at 1 h, 250 µM [4]: < 1 µM

Compound: CN1CCC(c2cc(-c3cn(C(=O)NCCCCc4ccccc4)c(=O)o3)ccc2F)CC1
t1/2 [1]: > 1 h
pIC50 (Acid ceramidase [2]): 6.47
remaining at 2 h, 2 µM [8]: 80%
t1/2 [3]: > 2 h
solubility kinetic at 1 h, 250 µM [4]: 30 µM (≈ 13.5 µg/mL)
remaining at 1 h, 4.6 µM [12]: 70%

Compound: N=C(N)Nc1ccc(CC(=O)Oc2ccc(-c3ccccc3)cc2)cc1
pIC50 (Acid ceramidase [5]): 4.28

Compound: Cc1oc(=O)n(C(=O)NCCCCc2ccccc2)c1-c1ccccc1
pIC50 (Acid ceramidase [2]): 7.38

Compound: O=C(NCCCCc1ccccc1)n1cc(-c2ccccc2)oc1=O
t1/2 [1]: 0.667 h
pIC50 (Acid ceramidase [2]): 7.05
t1/2 [3]: < 0.083 h
solubility kinetic at 1 h, 250 µM [4]: < 1 µM
half-life at 2 µM [13]: > 12 h
inhibition [14]: Dose-dependent effect

Compound: COc1cc(-c2cn(C(=O)NCCCCc3ccccc3)c(=O)o2)ccc1F
t1/2 [1]: > 1 h
pIC50 (Acid ceramidase [2]): 7.10
remaining at 2 h, 2 µM [8]: 64%
t1/2 [3]: > 2 h
solubility kinetic at 1 h, 250 µM [4]: < 1 µM
remaining at 1 h, 4.6 µM [12]: 74%

Compound: CN1CCC(c2cccc(-c3cn(C(=O)NCCCCc4ccccc4)c(=O)o3)c2)CC1
t1/2 [1]: 0.5 h
pIC50 (Acid ceramidase [2]): 6.82
remaining at 2 h, 2 µM [8]: 73%
t1/2 [3]: > 2 h
solubility kinetic at 1 h, 250 µM [4]: 70 µM (≈ 30.3 µg/mL)

Compound: COc1ccccc1-c1cn(C(=O)NCCCCc2ccccc2)c(=O)o1
pIC50 (Acid ceramidase [2]): 6.75

Compound: CN1CCC(c2cc(F)ccc2-c2cn(C(=O)NCCCCc3ccccc3)c(=O)o2)CC1
t1/2 [1]: > 1 h
pIC50 (Acid ceramidase [2]): 6.47
remaining at 2 h, 2 µM [8]: 54%
t1/2 [3]: > 2 h
solubility kinetic at 1 h, 250 µM [4]: 60 µM (≈ 27.1 µg/mL)
remaining at 1 h, 4.6 µM [12]: 51%

Compound: CN1CCC(c2cn(C(=O)NCCCCc3ccccc3)c(=O)o2)CC1
pIC50 (Acid ceramidase [2]): 5.85

Compound: CCCCCCNC(=O)n1cc(Cl)c(=O)n(C(=O)OCC(C)C)c1=O
pIC50 (Acid ceramidase [5]): 7.89

Compound: CN1CCC(c2cc(F)ccc2-c2c[nH]c(=O)o2)CC1
inhibition [16]: inactive

Compound: CCCCCNC(=O)n1c(-c2ccccc2)coc1=O
pIC50 (Acid ceramidase [2]): 7.60

Compound: O=C(OCCCCc1ccccc1)n1cc(-c2ccccc2)oc1=O
inhibition [6]: inactive
